{"data": "Measured values gathered from unrelated publications", "target": "5-hydroxytryptamine receptor 2C (HTR2C, Homo sapiens, UniProt P28335)", "One construct used (P28335 33-458)": "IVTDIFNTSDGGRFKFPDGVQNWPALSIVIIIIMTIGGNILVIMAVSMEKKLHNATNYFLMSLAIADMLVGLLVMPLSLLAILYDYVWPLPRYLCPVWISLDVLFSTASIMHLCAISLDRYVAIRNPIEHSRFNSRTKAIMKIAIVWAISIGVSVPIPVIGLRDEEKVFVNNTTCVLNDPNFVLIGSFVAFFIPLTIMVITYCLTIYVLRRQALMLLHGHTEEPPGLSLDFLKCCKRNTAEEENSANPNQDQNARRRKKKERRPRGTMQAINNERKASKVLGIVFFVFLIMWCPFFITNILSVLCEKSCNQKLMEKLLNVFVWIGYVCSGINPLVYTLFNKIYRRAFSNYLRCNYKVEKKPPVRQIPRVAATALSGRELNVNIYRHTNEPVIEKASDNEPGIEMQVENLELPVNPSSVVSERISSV", "note": "Lines come from different studies, so protocols differ."}
{"SMILES": "Fc1ccc(CCCCN2CCN(c3ccccn3)CC2)cc1", "effect on": "ligand displacement", "method": "radioligand", "measurement": "Ki", "value": "> 10000 nM"}
{"SMILES": "C#CCOCCOCCOc1ccc2c3c1C1CCCC1N3CCNC2 (racemic)", "effect on": "calcium signal", "mode": "agonist", "method": "fluorescence", "measurement": "EC50", "value": "237 nM"}
{"SMILES": "CC1Cc2ccccc2N1C(=O)NCCCCN(C)[C@@H]1Cc2cccc3[nH]c(=O)n(c23)C1 (mixture of isomers)", "effect on": "ligand displacement", "method": "radioligand", "measurement": "Ki", "value": "> 10000 nM"}
{"SMILES": "C#CCOCCOc1ccc2c3c1C1CCCC1N3CCNC2 (racemic)", "effect on": "calcium signal", "mode": "agonist", "method": "fluorescence", "measurement": "EC50", "value": "53.4 nM"}
{"SMILES": "COc1cc(OC)c(C(=O)CCCCN2CCC3(CC2)NC(=O)NC3=O)cc1NS(=O)(=O)c1ccc(C(F)(F)F)cc1", "effect on": "ligand displacement", "method": "radioligand", "measurement": "Ki", "value": "0.99 nM"}
{"SMILES": "CN(CCCCNC(=O)c1cc2ccccc2[nH]1)[C@@H]1Cc2cccc3[nH]c(=O)n(c23)C1", "effect on": "ligand displacement", "method": "radioligand", "measurement": "Ki", "value": "2440 nM"}
{"SMILES": "CCCCN1CCC(COC(=O)c2ccc(N)c(OCF)c2)CC1", "effect on": "cell-free assay", "method": "radioligand", "measurement": "Ki", "value": "> 10000 nM"}
{"SMILES": "O=C1c2ccccc2CCN1CCCCN1CCN(c2cccc(Cl)c2Cl)CC1", "effect on": "ligand displacement", "method": "radioligand", "measurement": "Ki", "value": "354 nM"}
{"SMILES": "OC[C@@]12C[C@@H]1[C@@H](n1cnc3c(N[C@@H](C4CCC4)C4CC4)nc(I)nc31)[C@H](O)[C@@H]2O", "effect on": "calcium signal", "mode": "antagonist", "measurement": "Kb", "value": "148 nM"}
{"SMILES": "Cc1nc2cc(OCCCCN3CCN(c4cccc(Cl)c4Cl)CC3)ccc2s1", "effect on": "cell-free assay", "method": "radioligand", "measurement": "Ki", "value": "160 nM"}
{"SMILES": "CC(C)(C)c1cc(C(C)(C)CO)c(O)cc1NC(=O)c1c[nH]c2ccccc2c1=O", "effect on": "ligand displacement", "method": "radioligand", "measurement": "Ki", "value": "1550 nM"}
{"SMILES": "CNc1nc2cc(OCCCCN3CCC(c4cccc(Cl)c4Cl)CC3)ccc2s1", "effect on": "cell-free assay", "method": "radioligand", "measurement": "Ki", "value": "73 nM"}
{"SMILES": "CN(Cc1ccc(NC(=O)C2=Cc3cc(-c4ccc(OCCCF)cc4)ccc3CCC2)cc1)C1CCOCC1", "effect on": "ligand displacement", "method": "radioligand", "measurement": "Ki", "value": "1020 nM"}
